High-throughput results (PubChem BioAssay)
An excerpt weighted towards active compounds, which were near 9.4% of everything screened.
L major viab = Leishmania major promastigote growth inhibition, primary screen | AID 1063, 2008 | inhibition, % at 10 µM | 200,000 compounds, 9% hits | Leishmania major promastigotes, resazurin fluorescence viability; in the data active = inhibition above about 50%;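 note: promastigotes grown with compound for 44 hours at 28 °C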
SKKanGAS inh = S. pyogenes SKKanGAS growth inhibitors in kanamycin, primary screen, streptokinase expression inhibitor project, SKKanGAS strain, BacTiter-Glo luminescence. 6 h. 300,000 compounds, 1.3% hits. inhibition, % at 7.5 µM;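 active = mean replicate score, as percent of positive control median, at least 50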;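 note: strain carries kanamycin resistance gene driven by streptokinase promoter and grows in 40 µg/ml kanamycin; loss of luminescence reflects streptokinase promoter inhibition or plain growth inhibition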
Beta apoptosis = inhibitors of cytokine-induced beta cell apoptosis, primary screen, luminescence | 300,000 compounds, 0.8% hits | protection from apoptosis, % (concentration not given with the values) | INS-1E cytokine-induced death, ATP luminescence, 48 h; percent of positive-control rescue, neutral wells zero;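 active = Every replicate reaches about 75%, or at least half do and their mean reaches it too, limit read from the data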;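 note: higher means more ATP so stronger rescue from cytokine killing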
CSC inhib = cancer stem cell viability inhibitors, primary screen, luminescence. cancer stem cell-like cells viability. inhibition, % at 7.5 µM. AID 2717, 2010. 300,000 compounds, 1.1% hits; in the data active = inhibition above about 75%; tested in HMLE shEcad cells
Mdm2-MdmX inh = inhibitors of human Mdm2-MdmX association, primary screen, cell-based, luminescence, split luciferase, SaOS-2, uHTS. 330,000 compounds, 3% hits. inhibition, % at 8 µM. SaOS-2 split-luciferase Mdm2/MdmX complementation. AID 485346, 2010. Protein Mdm4 (Homo sapiens) + E3 ubiquitin-protein ligase Mdm2 (Homo sapiens), …;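 active = inhibition of at least 50% at 8 µM in the primary screen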
Target sequence (O15151 whole entry, looked up): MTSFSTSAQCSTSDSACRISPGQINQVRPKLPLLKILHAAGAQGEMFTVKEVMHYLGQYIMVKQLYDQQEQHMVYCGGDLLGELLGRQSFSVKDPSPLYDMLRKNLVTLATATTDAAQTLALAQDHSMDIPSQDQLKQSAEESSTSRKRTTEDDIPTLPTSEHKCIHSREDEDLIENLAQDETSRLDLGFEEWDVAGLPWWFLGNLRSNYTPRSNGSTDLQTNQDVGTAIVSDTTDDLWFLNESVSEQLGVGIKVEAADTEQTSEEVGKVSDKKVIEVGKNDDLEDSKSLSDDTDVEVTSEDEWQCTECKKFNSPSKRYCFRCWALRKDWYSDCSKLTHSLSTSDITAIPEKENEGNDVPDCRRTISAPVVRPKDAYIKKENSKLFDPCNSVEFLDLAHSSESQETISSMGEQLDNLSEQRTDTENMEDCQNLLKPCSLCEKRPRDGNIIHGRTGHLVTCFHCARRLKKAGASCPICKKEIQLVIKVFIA
Target sequence (Q00987 whole entry, looked up): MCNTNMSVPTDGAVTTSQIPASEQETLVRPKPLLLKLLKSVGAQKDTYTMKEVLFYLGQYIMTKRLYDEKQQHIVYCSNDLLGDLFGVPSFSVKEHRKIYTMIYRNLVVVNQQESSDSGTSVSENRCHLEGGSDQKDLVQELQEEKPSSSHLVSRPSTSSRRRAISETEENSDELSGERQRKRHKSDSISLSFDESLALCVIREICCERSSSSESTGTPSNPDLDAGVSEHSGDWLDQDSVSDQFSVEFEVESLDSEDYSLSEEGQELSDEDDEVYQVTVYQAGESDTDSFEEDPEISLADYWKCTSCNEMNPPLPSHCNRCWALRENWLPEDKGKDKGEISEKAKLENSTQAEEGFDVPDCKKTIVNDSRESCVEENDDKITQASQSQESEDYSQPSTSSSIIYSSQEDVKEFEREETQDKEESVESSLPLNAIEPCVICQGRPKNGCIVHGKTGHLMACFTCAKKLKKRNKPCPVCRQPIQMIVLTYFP
T cruzi repl = inhibitors of intracellular T. cruzi growth, primary screen, luminescence, NIH3T3 host cells | inhibition, % (no concentration beside the values) | T. cruzi beta-gal in NIH3T3, 90 h | 300,000 compounds, 1.4% hits;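 active = mean inhibition across valid replicates above about 55%, limit read from the data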;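 note: signal also drops with host cell toxicity which is not excluded here; higher percent means less beta-gal luminescence so fewer parasites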
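System: Mouse NIH/3T3 fibroblasts infected with β-gal-expressing T. cruzi Tulahuen C4 | Quantity: NIH/3T3 cells, 5,000 per well | Reagent: 5000 reporter trypomastigotes per well | Dosing: Compound pinned at 50 nL/well, DMSO | Schedule: 3 h host attachment, then at least 90 h co-culture | Detection: GalScreen luminescence, 60 min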
Hits are given with their value.

For COc1ccccc1C(=O)NCC(=O)OCC(=O)c1cccc2ccccc12 the results were SKKanGAS inh inactive, Beta apoptosis inactive, CSC inhib inactive, Mdm2-MdmX inh inactive and T cruzi repl inactive.
Screening NCCC(=O)N1c2ccccc2Sc2ccc(Cl)cc21 returned SKKanGAS inh inactive, Beta apoptosis inactive, CSC inhib inactive, Mdm2-MdmX inh inactive and T cruzi repl inactive.
For N#C/C(=C\c1ccncc1)c1nc2c(s1)CCCC2 the results were L major viab 58, SKKanGAS inh inactive, Beta apoptosis inactive, CSC inhib inactive, Mdm2-MdmX inh inactive and T cruzi repl inactive.
`O=C(O)CCC(=O)NN1C(=O)c2ccccc2NC1c1ccc(F)cc1` (stereo not given) gave SKKanGAS inh inactive, Beta apoptosis inactive, CSC inhib inactive, Mdm2-MdmX inh inactive and T cruzi repl inactive.
For O=C(c1ccc2c3c(cccc13)CC2)C1CCCN(Cc2ccc(OCCO)cc2)C1 (stereo not given) the results were L major viab 88.0, SKKanGAS inh inactive, Beta apoptosis inactive, CSC inhib inactive, Mdm2-MdmX inh inactive and T cruzi repl inconclusive.
COc1ccc(N(CC2CO2)S(=O)(=O)c2ccccc2)cc1 (stereo not given) was read as L major viab inactive, SKKanGAS inh inactive, Beta apoptosis inactive, CSC inhib inactive, Mdm2-MdmX inh inactive and T cruzi repl inactive.
For COCCCNC(=O)Cn1cnc2sc(C)c(S(=O)(=O)N3CC(C)CC(C)C3)c2c1=O (stereo not given) the results were SKKanGAS inh inactive, Beta apoptosis inactive, CSC inhib inactive, Mdm2-MdmX inh inactive and T cruzi repl inactive.
CN(CCc1ccccn1)Cc1ccc(Cl)cc1Cl was read as L major viab inactive, SKKanGAS inh inactive, Beta apoptosis inactive, CSC inhib inactive, Mdm2-MdmX inh inactive and T cruzi repl inactive.
O=C1CC2(CCCCCC2)Oc2ccc(Cl)cc21 was read as SKKanGAS inh inactive, Beta apoptosis inactive, CSC inhib inactive, Mdm2-MdmX inh inactive and T cruzi repl inactive.
Screening O=C(c1ccc(Cn2c(=O)[nH]c3ccccc3c2=O)cc1)N1CCN(c2ccc(F)cc2)CC1 returned L major viab 92, SKKanGAS inh inactive, Beta apoptosis inactive, CSC inhib inactive, Mdm2-MdmX inh inactive and T cruzi repl inactive.
Screening c1ccc(CCNc2nc(-c3ccncc3)nc3ccccc23)cc1 returned SKKanGAS inh inactive, Beta apoptosis inactive, CSC inhib inactive, Mdm2-MdmX inh inactive and T cruzi repl inactive.
CCOc1ccccc1NC(=O)CSc1nnc(CCC(=O)Nc2ccccc2F)n1C was read as SKKanGAS inh inactive, Beta apoptosis inactive, CSC inhib inactive, Mdm2-MdmX inh inactive and T cruzi repl inactive.
For O=C1CN(/N=C/c2ccc([N+](=O)[O-])o2)C(=O)N1 the results were L major viab 95, SKKanGAS inh 84, Beta apoptosis inactive, CSC inhib inactive, Mdm2-MdmX inh inactive and T cruzi repl inconclusive.
`Cc1ccc(/C=C/C(=O)c2ccccc(=O)c2O)cc1C` gave L major viab 97, SKKanGAS inh 97, Beta apoptosis inactive, CSC inhib 97 and T cruzi repl 59.
Cc1ccc(NC(=O)C2CCN(C(=O)NCc3ccccc3)CC2)cc1C was read as SKKanGAS inh inactive, Beta apoptosis inactive, Mdm2-MdmX inh inactive and T cruzi repl inactive.
For O=C(/C=C/c1ccncc1)c1ccc(NC(=O)c2ccccc2F)cc1 the results were L major viab 100.2, Beta apoptosis inactive and CSC inhib 80.2.
COc1ccc(N2CCN(S(=O)(=O)c3ccc(OC)c(C(=O)N4CCCC4)c3)CC2)cc1 was read as SKKanGAS inh inactive, Beta apoptosis inactive, CSC inhib inactive, Mdm2-MdmX inh inactive and T cruzi repl inactive.
`Cc1ccccc1CN(C)CC(=O)Nc1cccc(S(=O)(=O)N(C)c2ccccc2)c1` gave L major viab 71, SKKanGAS inh inactive, Beta apoptosis inactive, CSC inhib inactive, Mdm2-MdmX inh inactive and T cruzi repl inactive.
For CCNC(=O)c1ccc(C23CC4CC(CC(C4)C2)C3)o1 the results were L major viab 89.0, SKKanGAS inh inactive, Beta apoptosis inactive, CSC inhib inactive, Mdm2-MdmX inh inactive and T cruzi repl inactive.
O=S(=O)(N1CCCCC1)N1CCN(CC(O)COc2ccc3cc(Br)ccc3c2)CC1 (stereo not given) was read as L major viab inactive, SKKanGAS inh inactive, Beta apoptosis inactive, CSC inhib inactive, Mdm2-MdmX inh inactive and T cruzi repl 55.1.
`O=C(C1CCCN(Cc2ccccc2)C1)N1CCc2ccccc2C1` (stereo not given) gave L major viab 96, SKKanGAS inh inactive, Beta apoptosis inactive, CSC inhib inactive, Mdm2-MdmX inh inactive and T cruzi repl inactive.
For O=C(NNC(=S)NC(=O)c1ccccc1)c1cccc([N+](=O)[O-])c1 the results were SKKanGAS inh inconclusive, Beta apoptosis inactive, CSC inhib inactive, Mdm2-MdmX inh inactive and T cruzi repl inactive.
Cc1cc(Br)ccc1NC(=O)CN1C(=O)C2C3CC(c4ccccc4)C(C3)C2C1=O (stereo not given) was read as L major viab 54.7, SKKanGAS inh inactive, Beta apoptosis inactive, CSC inhib inactive, Mdm2-MdmX inh inactive and T cruzi repl 55.9.
For S=C(NC1CCCC1)N1CCN(C/C=C/c2ccccc2)CC1 the results were L major viab 81, SKKanGAS inh inactive, Beta apoptosis inactive, CSC inhib inactive, Mdm2-MdmX inh inactive and T cruzi repl inactive.
For Fc1ccc(CSc2ccc3nnc(-c4ccccn4)n3n2)cc1 the results were L major viab 95.8, SKKanGAS inh inactive, Beta apoptosis inactive, CSC inhib inactive, Mdm2-MdmX inh inactive and T cruzi repl inactive.
CCn1c(C(=O)N2CCCC(C(=O)NCCCc3ccccc3)C2)cc2sccc21 (stereo not given) was read as L major viab 99, SKKanGAS inh inactive, Beta apoptosis inactive, CSC inhib inactive, Mdm2-MdmX inh inactive and T cruzi repl inactive.
Cc1cc(C)c2cccc(N)c2n1 was read as L major viab inactive, SKKanGAS inh inactive, Beta apoptosis inactive, CSC inhib inactive, Mdm2-MdmX inh inactive and T cruzi repl inactive.
`O=C(c1cc(COc2ccc3ncccc3c2)on1)N1CCCCCC1` gave L major viab inactive, SKKanGAS inh inactive, Beta apoptosis 91, CSC inhib inactive, Mdm2-MdmX inh inactive and T cruzi repl inactive.
`COc1cc(-c2nnc3n2CCCCC3)cc(OC)c1OC` gave SKKanGAS inh inactive, Beta apoptosis inactive, CSC inhib inactive, Mdm2-MdmX inh inactive and T cruzi repl inactive.
For COc1ccc(CNS(=O)(=O)c2ccccc2Br)cc1 the results were SKKanGAS inh inactive, CSC inhib inactive, Mdm2-MdmX inh inactive and T cruzi repl inactive.
